Experimental data from different studies.
Protocols differ between the studies behind these lines.
Target: Casein kinase I isoform gamma-2 (CSNK1G2, Homo sapiens, UniProt P78368)

| Structure (SMILES) | assay | setting | measurement | value |
| --- | --- | --- | --- | --- |
| N#Cc1ccc2nc(Nc3ccc(N4CCOCC4)c(Cl)c3)[nH]c2c1 | thermal stability, DSF | 30 µM | ΔTm | 3.6 °C |
| C1=C/COCc2cc(ccc2OCCN2CCCC2)Nc2nccc(n2)-c2cccc(c2)COC/1 | cell-free assay | 0.1 µM | remaining signal | 92% |
| COc1ccc2oc(-c3ccc4nc(N)oc4c3)c/c(=N\c3ccccc3NC(=O)CCN)c2c1 | binding | 1 µM | remaining binding | 95% |
| CO[C@@H]1[C@H](N(C)C(=O)c2ccccc2)C[C@H]2O[C@]1(C)n1c3ccccc3c3c4c(c5c6ccccc6n2c5c31)C(=O)NC4 | enzyme activity, inhibitor | 1 µM | inhibition | 4% |
| C[C@H]1CC[C@H](n2c3cnccc3c3cnc(Nc4ccc5c(n4)CCN(C(=O)CO)C5)nc32)CC1 | cell-free assay | 1 µM | remaining signal | 98% |
| CCCCC(=O)Nc1ccc(-c2ccc3ncn(CCC)c(=O)c3c2)cn1 | binding, competition with immobilised ligand | 0.5 µM | remaining binding | 91% |
| CC#CC(=O)N1CCC[C@H]1c1nc(-c2ccc(C(=O)Nc3ccccn3)cc2)c2c(N)nccn12 | enzyme activity, inhibitor | 1 µM | inhibition | 9% |
| CC(C)S(=O)(=O)c1ccc2nccc(Nc3ccc4sc(C5CCCC5)nc4c3)c2c1 | enzyme activity, inhibitor | 1 µM | activity vs control | 100% |
| C#Cc1cnc(Nc2ccnc(CO)c2)nc1Nc1ccccc1S(C)(=O)=NC#N (stereo not drawn) | cell-free assay | 1 µM | remaining signal | 65% |
| Cc1cc(O)c(-c2ccc([C@@H](C)CN(C)C)cc2)c2c1[nH]c(=O)c1sccc12 | enzyme activity, inhibitor | 0.1 µM | inhibition | -6.66% |
| CN1CCN(C(=O)c2ccc(NC(=O)Nc3ccc(N(C)c4ccnc(Nc5ccc(CS(C)(=O)=O)cc5)n4)cc3)cc2)CC1 | binding | 1 µM | remaining binding | 100% |
| N#Cc1ccc(NC(=O)Nc2ccccc2)cc1 | cell-free assay, competition with immobilised ligand | 25 µM | remaining binding | 100% |
